ChEMBL document CHEMBL1137299, “Elucidation of the bioactive conformation of the N-substituted trans-3,4-dimethyl-4-(3-hydroxyphenyl)piperidine class of mu-opioid receptor antagonists” (J Med Chem, 2006)

What was measured:
Mu-type opioid receptor [1] = molecular target: T1, Mu-type opioid receptor (Homo sapiens, UniProt P35372); assay: Displacement of [3H]diprenorphine from human cloned mu opioid receptor expressed in CHO cells; format: cell-based
[2] = molecular target: T2, Kappa-type opioid receptor (Homo sapiens, UniProt P41145); assay: Displacement of [3H]diprenorphine from human cloned kappa opioid receptor expressed in CHO cells; format: cell-based
T2 sequence (P41145 whole entry): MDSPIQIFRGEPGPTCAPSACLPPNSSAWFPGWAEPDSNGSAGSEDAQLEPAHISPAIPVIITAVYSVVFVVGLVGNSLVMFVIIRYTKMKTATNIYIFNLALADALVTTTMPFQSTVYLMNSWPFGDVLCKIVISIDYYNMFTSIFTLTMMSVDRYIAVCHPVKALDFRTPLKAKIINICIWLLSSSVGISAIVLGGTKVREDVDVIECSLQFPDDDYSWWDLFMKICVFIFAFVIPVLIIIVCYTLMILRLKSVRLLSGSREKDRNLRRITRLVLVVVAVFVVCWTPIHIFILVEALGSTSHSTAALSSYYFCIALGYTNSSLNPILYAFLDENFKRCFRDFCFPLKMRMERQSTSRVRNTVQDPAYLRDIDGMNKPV

[3] = molecular target: T3, Delta-type opioid receptor (Homo sapiens, UniProt P41143); assay: Inhibition of [3H]diprenorphine binding to human cloned delta opioid receptor expressed in CHO cells at 10 uM; format: cell-based
T3 sequence (P41143 whole entry): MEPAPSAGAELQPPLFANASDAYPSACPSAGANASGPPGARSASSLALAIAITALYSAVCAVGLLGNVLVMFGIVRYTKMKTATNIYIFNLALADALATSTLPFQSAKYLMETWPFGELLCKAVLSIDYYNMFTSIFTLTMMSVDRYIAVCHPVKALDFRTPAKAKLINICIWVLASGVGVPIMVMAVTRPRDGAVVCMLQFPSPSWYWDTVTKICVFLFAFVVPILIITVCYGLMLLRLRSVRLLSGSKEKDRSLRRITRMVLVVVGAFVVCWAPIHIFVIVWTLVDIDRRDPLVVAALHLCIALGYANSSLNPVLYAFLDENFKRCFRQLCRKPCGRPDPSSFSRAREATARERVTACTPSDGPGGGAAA
Summary of the method: (§1)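 Membranes from CHO cells stably expressing human δ, κ or μ receptor (10-80 µg protein) incubated with [3H]diprenorphine (0.5-1.0 nM) and competitor at 10 µM. Buffer: 50 mM Tris-HCl pH 7.8, 1 mM EGTA, 5 mM MgCl2, protease inhibitors. 60 min at room temperature, then GF/B filtration and scintillation counting. Nonspecific binding was defined with 10 µM naloxone. Read-out was % inhibition of specific binding.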

[4] = molecular target: T2, Kappa-type opioid receptor; assay: Antagonist activity against human cloned kappa opioid receptor expressed in CHO cells assessed as inhibition of […]-stimulated [35S]GTPgammaS binding; format: functional, cell-based
[5] = molecular target: T3, Delta-type opioid receptor; assay: Antagonist activity against human cloned delta opioid receptor expressed in CHO cells assessed as inhibition of […]-stimulated [35S]GTP-gamma-S binding; format: functional, cell-based
Summary of the method: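 In receptor-expressing CHO membranes (50-100 µg protein), antagonist was added to mixtures containing […] agonist. Incubated 1 h at room temperature, then centrifuged; bound radioactivity was counted by scintillation.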

[6] = molecular target: T3, Delta-type opioid receptor; assay: Displacement of [3H]diprenorphine from human cloned delta opioid receptor expressed in CHO cells; format: cell-based
Mu-type opioid receptor [7] = molecular target: T1, Mu-type opioid receptor; assay: Antagonist activity against human cloned mu opioid receptor expressed in CHO cells assessed as inhibition of loperamide-stimulated [35S]GTP-gamma-S binding; format: functional, cell-based
Mu-type opioid receptor [8] = molecular target: T1, Mu-type opioid receptor; assay: Agonist activity at human cloned mu opioid receptor expressed in CHO cells assessed as stimulation of [35S]GTP-gamma-S binding; format: functional, cell-based
Summary of the method: (§2)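 CHO membranes expressing the relevant human receptor (50-100 µg protein) were exposed to a concentration series of agonist. Incubated 1 h at room temperature, centrifuged, and bound label counted. Potency and efficacy were assessed from stimulation.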

[9] = molecular target: T2, Kappa-type opioid receptor; assay: Partial agonist activity at human cloned kappa opioid receptor expressed in CHO cells assessed as stimulation of [35S]GTP-gamma-S binding; format: functional, cell-based; summary of the method: as §2
[10] = molecular target: T3, Delta-type opioid receptor; assay: Agonist activity at human cloned delta opioid receptor expressed in CHO cells assessed as stimulation of [35S]GTP-gamma-S binding; format: functional, cell-based; summary of the method: as §2
[11] = molecular target: T2, Kappa-type opioid receptor; assay: Inhibition of [3H]diprenorphine binding to human cloned kappa opioid receptor expressed in CHO cells at 10 uM; format: cell-based; summary of the method: as §1
Mu-type opioid receptor [12] = molecular target: T1, Mu-type opioid receptor; assay: Inhibition of [3H]diprenorphine binding to human cloned mu opioid receptor expressed in CHO cells at 10 uM; format: cell-based; summary of the method: as §1

T1 sequence (P35372 whole entry): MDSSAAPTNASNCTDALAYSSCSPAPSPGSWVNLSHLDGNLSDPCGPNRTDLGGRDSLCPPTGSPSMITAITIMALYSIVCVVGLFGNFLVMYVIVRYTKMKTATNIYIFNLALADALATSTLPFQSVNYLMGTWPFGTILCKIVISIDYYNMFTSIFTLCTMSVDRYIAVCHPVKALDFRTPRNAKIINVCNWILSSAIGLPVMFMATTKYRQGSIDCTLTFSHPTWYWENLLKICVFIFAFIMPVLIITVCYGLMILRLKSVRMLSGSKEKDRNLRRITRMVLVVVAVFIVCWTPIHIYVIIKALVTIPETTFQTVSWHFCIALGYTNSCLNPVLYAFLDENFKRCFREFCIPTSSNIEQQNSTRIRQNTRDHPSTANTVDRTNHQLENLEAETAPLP

Row | Structure (SMILES) | Ki (Mu-type opioid receptor [1]) [nM] | Ki [2] [nM] | inhibition [3] [%] | Ki [6] [nM] | IC50 (Mu-type opioid receptor [7]) [nM] | also measured
1 | C[C@H]1CN2C[C@@H](c3ccccc3)CC[C@@H]2C[C@@]1(C)c1cccc(O)c1 | 430 | 1400 | 49 | – | – | –
2 | C[C@H]1CN2C[C@H](c3ccccc3)CC[C@H]2C[C@@]1(C)c1cccc(O)c1 | 0.62 | – | – | 31 | 0.54 | IC50 [4]: 1.2 nM; IC50 [5]: 16 nM
3 | C[C@H]1CN2C[C@@H](c3ccccc3)CC[C@H]2C[C@@]1(C)c1cccc(O)c1 | 110 | 440 | 51 | – | 110 | –
4 | C[C@H]1CN2C[C@H](c3ccccc3)CC[C@@H]2C[C@@]1(C)c1cccc(O)c1 | 110 | 430 | – | 900 | 210 | –
5 | C[C@H]1[C@H]2CC[C@H](c3ccccc3)CN2CC[C@@]1(C)c1cccc(O)c1 | 26 | 35 | – | 25 | 190 | –
6 | C[C@H]1[C@@H]2CC[C@H](c3ccccc3)CN2CC[C@@]1(C)c1cccc(O)c1 | 73 | 100 | – | 190 | 150 | –
7 | C[C@H]1[C@@H]2CC[C@@H](c3ccccc3)CN2CC[C@@]1(C)c1cccc(O)c1 | 0.9 | 65 | – | 2.1 | – | EC50 (Mu-type opioid receptor [8]): 53 nM; EC50 [9]: 200 nM; EC50 [10]: 55 nM
8 | C[C@H]1[C@@H]2CCCCN2CC[C@@]1(C)c1cccc(O)c1 | 120 | 69 | – | 220 | 1000 | –
9 | C[C@H]1CN2CCCC[C@H]2C[C@@]1(C)c1cccc(O)c1 | 940 | – | 37 | – | – | inhibition [11]: 44%
10 | C[C@H]1[C@H]2CC[C@@H](c3ccccc3)CN2CC[C@@]1(C)c1cccc(O)c1 | 37 | 16 | – | 280 | 120 | –
11 | C[C@H]1[C@H]2CCCCN2CC[C@@]1(C)c1cccc(O)c1 | – | 520 | 47 | – | – | inhibition (Mu-type opioid receptor [12]): 43%
12 | C[C@H]1CN2CCCC[C@@H]2C[C@@]1(C)c1cccc(O)c1 | 710 | 520 | 40 | – | – | –
